Publication PMC3078649 (Molecular pharmaceutics, 2010)

How the values were obtained:
[1] = test system: MDCK cell monolayers; conditions: shown previously; cited from earlier work
[2] = test system: blood brain barrier; assay: In situ rat brain perfusion, 14C-mannitol permeation; assay type: in vivo; conditions: for Enhancement of 14C-mannitol permeation through the BBB compared to vehicle: 1.0 mM test substance pre-perfused 4 min at 10 ml/min, triplicate
Procedure, shortened: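 Perfusion was 4 min with vehicle (0.5% Tween in sterile saline) or 1.0 or 0.5 mM peptide, then immediately 4 min with 14C-mannitol (10 µCi). Brain radioactivity was measured in triplicate, reported as mean ± SD, and compared with vehicle (p < 0.05).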

[3] = test system: blood brain barrier; assay: In situ rat brain perfusion, [3H; assay type: in vivo; conditions: 1.0 mM HAV6 first, then daunomycin with 500 µM verapamil; p < 0.001 (Fig. 3 E)
[4] = test system: Caco-2 cell monolayers; assay: Peptide stability on Caco-2 cell monolayers; assay type: in vitro ADME
[5] = test system: EC5 domain of E-cadherin; conditions: cited from earlier work
[6] = test system: intercellular junctions of Caco-2 cell monolayers; assay: Inhibition of intercellular junction resealing; assay type: cell-based; conditions: for Inhibition of resealing (% TEER difference between 8- and 2-h time points) compared to blank: AP-BL sides of Caco-2 monolayers (Fig. 5); for Inhibition of resealing of intercellular junctions (TEER time course): 0.5 mM peptide, AP-BL sides, conditioned Caco-2 monolayers; for Activity in the resealing assay compared to either ADT6 or HAV6: conjugates with aminocaproic acid (cap) linker
Procedure, shortened: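 Caco-2 cells were grown on 3 µm-pore Transwell inserts (50,000 cells/insert) and used on days 15–20. Initial TEER was taken after 1 h at 37 °C in HBSS pH 7.4 (10 mM Hepes, 1% glucose, 2.0 mM CaCl2). Cells were conditioned 2 h in calcium-free medium. Peptide (0.5 or 1.0 mM) in Ca-HBSS was added AP, BL or AP-BL, with blank and unrelated-peptide controls. TEER was read hourly, minus 90 Ω × cm2 background, in triplicate. Inhibition was the TEER change from 2 to 8 h.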

[7] = test system: E-cadherin-mediated adhesion of Caco-2 cells; conditions: shown previously; cited from earlier work
[8] = test system: E-cadherin-mediated adhesion of Caco-2 cells; assay: Homotypic adhesion of Caco-2 single cells to attached cells; assay type: cell-based; conditions: 250 µM peptide
Procedure, shortened: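 Single Caco-2 cells were released by Ca2+/Mg2+-free EBSS (1 h, 37 °C) and labelled with BCECF-AM. They were added at 5 × 10^4 cells/well to Caco-2 monolayers pretreated 2 h at 37 °C in Ca2+-free EBSS (1 mM Mg2+, 0.1% BSA). Co-incubation with peptide was 2 h at 37 °C. Positive control was anti-E-cadherin antibody DECMA-1 at 1:100. Unbound cells were removed and attached cells lysed; fluorescence was read at ex 485/em 530 nm.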

Which “Enhancement of 14C-mannitol permeation through MDCK cell monolayers” value [1] does the source give for Ac-ADTPPV-NH2 [ADT6] here?
Its value is “enhance ^14C-mannitol through MDCK cell monolayers”.

Which “Amount of mannitol delivered to the brain: lowering when HAV6 was lowered from 1.0 mM to 0.5 mM” value ([2]; 0.5 mM versus 1.0 mM HAV6) does the source give for Ac-SHAVSS-NH2 [HAV6] here?
Its value is 40%.

What about the “Enhancement of 14C-mannitol permeation through the BBB compared to vehicle” value [2] of the same substance?
Its value is “significantly enhanced”.

And the “Amount of daunomycin in the brain compared to vehicle-treated BBB” value [3]?
Its value is “tremendous increase”.

And the “Metabolic stability on Caco-2 cell monolayer” value ([4]; 96-h incubation on Caco-2 cell monolayer)?
The value was “metabolically stable”.

And the “Binding to the expressed EC5 domain by NMR spectroscopy” value [5]?
Its value is “bind the expressed EC5 domain”.

For “Ac-HSVSAS-NH2 [HAVscr, reference compound]”, which “Inhibition of resealing (% TEER difference between 8- and 2-h time points) compared to blank” value ([6]; 1.0 mM peptide) is on record?
The value was “could not suppress the resealing”.

For Ac-LFSHAVSSNG-NH2 [HAV10], which “Inhibition of resealing of intercellular junctions (TEER time course)” value [6] is on record?
The value was “not at 0.5 mM”.

And the Peptide concentration remaining ([4]; 100 µM peptide, apical side of Caco-2 cell monolayers, 8 h incubation)?
The Peptide concentration remaining was 80%.

And the “Inhibition of homotypic Caco-2 cell adhesion” value [7]?
Its value is “inhibit the homotypic Caco-2 cell adhesion”.

What about the “Enhancement of 14C-mannitol permeation through MDCK cell monolayers” value [1] of the same substance?
Its value is “enhance ^14C-mannitol through MDCK cell monolayers”.

For Ac-SHAVSS-cap-ADTPPV-NH2, which “Activity in the resealing assay compared to either ADT6 or HAV6” value [6] is on record?
Its value is “did not show any improved activity”.

Which “Potency in blocking homotypic cell-cell adhesion relative to BLG1 and BLG4” value [8] does the source give for Ac-QDPELPDKNM-NH2 [BLG2] here?
Its value is “more potent”.

For Ac-DTPPV-cap-SHAVSS-NH2, which “Activity in the resealing assay compared to either ADT6 or HAV6” value [6] is on record?
Its value is “did not show any improved activity”.

With Ac-QGADTPPVGV-NH2 [ADT10] as the substance, how does the “Inhibition of resealing of intercellular junctions (TEER time course)” value [6] read?
Its value is “still active”.

What about the “Inhibition of resealing (% TEER difference between 8- and 2-h time points) compared to blank” value ([6]; 1.0 mM peptide) of the same substance?
The value was “significantly suppress the resealing”.

And the “Enhancement of 14C-mannitol permeation through MDCK cell monolayers” value [1]?
Its value is “enhance ^14C-mannitol through MDCK cell monolayers”.

Which “Inhibition of resealing (% TEER difference between 8- and 2-h time points) compared to blank” value ([6]; 1.0 mM peptide) does the source give for “Ac-SSVAHS-NH2 [HAVrev, reference compound]” here?
Its value is “could not suppress the resealing”.

What does the source list for Ac-TYRIWRDTAN-NH2 [BLG4]?
Rank of inhibitory activity in the resealing assay among BLG peptides ([6]; 1.0 mM peptide, AP-BL sides (Fig. 5)): best inhibitory activity; Inhibition of resealing (% TEER difference between 8- and 2-h time points) compared to blank ([6]; 1.0 mM peptide): significantly suppress the resealing; Binding to the expressed EC5 domain by NMR spectroscopy [5]: bind the expressed EC5 domain

For EATDSG [LABL6, reference compound], which “Enhancement of 14C-mannitol permeation through the BBB compared to vehicle” value [2] is on record?
Its value is “did not enhance”.

For Ac-NDDGGQFVVT-NH2 [BLG3], which “Inhibition of resealing (% TEER difference between 8- and 2-h time points) compared to blank” value ([6]; 1.0 mM peptide) is on record?
The value was “could not inhibit the resealing”.
